In assay [1] the test system is HCT-116. Nature of the assay: Cytotoxicity against human HCT116 cells after 24 hrs by sulforhodamine B assay. Format: functional, cell-based. Particulars: HCT-116, 24 h. (In general: The SRB assay estimates cell density from bound dye.)
The target in assay [2] is Histone deacetylase 3 (Homo sapiens, UniProt O15379). Kind of assay: Inhibition of human HDAC3 by fluorimetry. In short, it runs like this:
(§1)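 Each purified single HDAC isoform incubated with fluorogenic substrate, a p53 fragment (residues […], Arg-His-Lys-Lys(Ac)) carrying an ε-acetylated lysine; deacetylation releases fluorophore, read by fluorimeter. Compounds tested as 10 doses, 1:3 serial dilution starting from 50 µM solution. IC50 from dose-response inhibition curves; trichostatin A as reference compound.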

The target in assay [3] is T1, Histone deacetylase 8 (Homo sapiens, UniProt Q9BY41).
T1 sequence (Q9BY41 whole entry): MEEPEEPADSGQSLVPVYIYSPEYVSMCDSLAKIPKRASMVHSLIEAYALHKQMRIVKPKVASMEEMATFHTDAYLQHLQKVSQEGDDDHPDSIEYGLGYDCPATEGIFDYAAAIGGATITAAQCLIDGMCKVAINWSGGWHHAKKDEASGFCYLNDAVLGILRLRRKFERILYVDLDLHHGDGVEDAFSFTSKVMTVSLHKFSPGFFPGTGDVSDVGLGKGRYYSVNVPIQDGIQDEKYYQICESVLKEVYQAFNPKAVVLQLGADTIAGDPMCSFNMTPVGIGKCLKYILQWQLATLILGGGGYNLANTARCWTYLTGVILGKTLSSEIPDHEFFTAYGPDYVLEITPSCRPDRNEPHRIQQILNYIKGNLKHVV
Nature of the assay: Inhibition of human HDAC8 by fluorimetry. In short, it runs like this:
as §1

For assay [4], the target named is T2, Polyamine deacetylase HDAC10 (Homo sapiens, UniProt Q969S8).
T2 sequence (Q969S8 whole entry): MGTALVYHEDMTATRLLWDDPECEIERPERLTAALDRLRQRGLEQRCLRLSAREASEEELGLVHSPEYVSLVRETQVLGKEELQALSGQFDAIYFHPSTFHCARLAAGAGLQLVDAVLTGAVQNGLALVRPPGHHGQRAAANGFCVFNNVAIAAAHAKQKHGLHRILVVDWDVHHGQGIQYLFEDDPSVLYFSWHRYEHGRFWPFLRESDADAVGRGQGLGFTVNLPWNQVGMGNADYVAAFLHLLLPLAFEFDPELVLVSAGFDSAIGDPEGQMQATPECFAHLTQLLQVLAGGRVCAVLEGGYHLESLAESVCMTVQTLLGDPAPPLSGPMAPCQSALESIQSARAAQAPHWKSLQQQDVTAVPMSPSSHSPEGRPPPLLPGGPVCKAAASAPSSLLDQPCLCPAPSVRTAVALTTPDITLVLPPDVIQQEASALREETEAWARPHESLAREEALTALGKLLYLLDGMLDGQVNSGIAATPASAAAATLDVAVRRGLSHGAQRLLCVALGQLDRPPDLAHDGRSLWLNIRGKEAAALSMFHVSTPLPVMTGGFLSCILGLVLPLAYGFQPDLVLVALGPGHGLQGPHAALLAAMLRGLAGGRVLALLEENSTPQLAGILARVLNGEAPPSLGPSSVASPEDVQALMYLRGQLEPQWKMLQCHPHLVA
Nature of the assay: Inhibition of human HDAC10 by fluorimetry. In short, it runs like this: as §1

Each structure is given as a SMILES string. pIC50: −log10 of the molar value.

For orientation: pIC50 means the IC50 on a negative log10 scale, so that one unit is a factor of ten.

Sequence of Histone deacetylase 3 (O15379 whole entry, the tested form may be a part, canonical isoform): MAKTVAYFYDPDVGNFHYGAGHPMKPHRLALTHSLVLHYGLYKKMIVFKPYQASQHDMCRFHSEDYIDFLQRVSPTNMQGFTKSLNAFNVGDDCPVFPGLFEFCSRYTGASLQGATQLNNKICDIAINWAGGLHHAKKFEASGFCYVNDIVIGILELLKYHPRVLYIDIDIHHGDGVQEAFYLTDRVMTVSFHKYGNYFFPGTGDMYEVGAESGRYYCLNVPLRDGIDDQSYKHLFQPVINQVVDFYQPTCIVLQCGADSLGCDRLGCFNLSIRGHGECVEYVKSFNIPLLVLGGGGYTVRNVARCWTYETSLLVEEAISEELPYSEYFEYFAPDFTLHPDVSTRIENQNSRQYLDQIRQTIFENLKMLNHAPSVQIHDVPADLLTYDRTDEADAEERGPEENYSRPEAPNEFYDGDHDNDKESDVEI

With `O=C(/C=C/c1ccc(C(c2c[nH]c3ccccc23)c2c[nH]c3ccccc23)cc1)NO`, the negative logarithm of the IC50 (pIC50) in assay [1] was 5.59; in assay [2] it was 6.36; in assay [3], 6.14; in assay [4] it was 5.33.

(Values after ChEMBL document CHEMBL1153591, “Exploring bis-(indolyl)methane moiety as an alternative and innovative CAP group in the design of histone deacetylase (HDAC) inhibitors” (Bioorg Med Chem Lett, 2009).)
